Source: ChEMBL document CHEMBL1129428 (J Med Chem, 1996)

Key:
Mus musculus [1] = experiment: Anticonvulsant activity after intraperitoneal injection into mice by using scPTZ screen test after 4 hr; assay type: functional
[2] = Compound was tested for toxicity after oral administration in rat by using neurotoxicity screen test after 4 hr; assay type: organism-based; conditions: in vivo
Method in brief: (§1)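 Rat neurotoxicity after oral dosing, observed at 0.25, 0.5, 1, 2, 4, 6, 8 and 24 h (8 h omitted for one compound).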

Rattus norvegicus [3] = experiment: Compound was tested for anticonvulsant activity after Oral Administration into rat by using MES screen test after 4 hr; assay type: functional
Method in brief: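 Rats dosed orally, typically at 50 mg/kg first, then mostly 12.5 mg/kg (some compounds at 30 mg/kg), and tested by maximal electroshock. Four rats per compound, scored at 0.25, 0.5, 1, 2 and 4 h as the number of rats protected out of 4.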

Mus musculus [4] = experiment: Compound was tested for toxicity after intraperitoneal injection into mice by using toxicity screen test after 4 hr; assay type: organism-based; conditions: in vivo, ip
Method in brief: (§2)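 Mice injected intraperitoneally at 30, 100 and 300 mg/kg and examined 0.5 and 4 h afterwards. Each entry is the minimum dose giving activity (MES protection, scPTZ protection, or rotorod failure for neurotoxicity) in half or more of the mice. Activity is called absent if nothing occurs at 300 mg/kg.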

[5] = Protection index = TD50/ED50; assay type: ADME; conditions: read-out: PI
[6] = Compound was tested for toxicity after intraperitoneal injection into mice by using neurotoxicity screen test after 2 hr; assay type: organism-based; conditions: mouse, in vivo, ip
Method in brief: (§3)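 Quantitative intraperitoneal mouse testing in the MES, scPTZ or rotorod neurotoxicity screens at the peak time given for each compound (0.25–2 h). ED50 or TD50 reported in mg/kg with 95% CI and slope (SE).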

[7] = Protection index = TD50/ED50 (MES); conditions: mouse, in vivo; read-out: PI
Mus musculus [8] = experiment: Anticonvulsant activity after intraperitoneal injection into mice by using MES screen test after 0.5 hr; assay type: functional
Rattus norvegicus [9] = experiment: Compound was tested for anticonvulsant activity after Oral Administration into Rats by using MES screen test after 2h,dose 30 mg/kg; number of rats out of four which were protected; assay type: functional
Method in brief: (§4)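 Rats received the compound orally. […] Rats were tested in the MES screen at 0.25, 0.5, 1, 2 and 4 h. Each value is the number of rats protected out of 4. The test followed NINDS procedures.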

Rattus norvegicus [10] = experiment: Compound was tested for anticonvulsant activity after Oral Administration into Rats by using MES screen test after 0.5h,dose 30 mg/kg; number of rats out of four which were protected; assay type: functional; method in brief: as §4
Mus musculus [11] = experiment: Compound was tested for anticonvulsant activity after intraperitoneal injection into mice by using scPTZ screen test after 2 hr; assay type: functional; conditions: ip; method in brief: as §3
Rattus norvegicus [12] = experiment: Compound was tested for anticonvulsant activity after Oral Administration into Rats by using MES screen test after 4h,dose 30 mg/kg; number of rats out of four which were protected; assay type: functional; method in brief: as §4
Mus musculus [13] = experiment: Toxicity after intraperitoneal injection into mice by using toxicity screen test after 0.5 hr; assay type: organism-based; conditions: in vivo, ip; method in brief: as §2
Mus musculus [14] = experiment: Anticonvulsant activity after intraperitoneal injection into mice measured in a maximal electroshock scree (MES) screen; assay type: functional
Rattus norvegicus [15] = experiment: Compound was tested for anticonvulsant activity after Oral Administration into Rats by using MES screen test after 1h,dose 30 mg/kg; number of rats out of four which were protected; assay type: functional; method in brief: as §4
Mus musculus [16] = experiment: Compound was tested for anticonvulsant activity after intraperitoneal injection into mice by using MES screen test after 2 hr; assay type: functional; conditions: ip; method in brief: as §3
Rattus norvegicus [17] = experiment: Compound was tested for anticonvulsant activity after Oral Administration into Rats by using MES screen test after 0.25h,dose 30 mg/kg; number of rats out of four which were protected; assay type: functional; method in brief: as §4
Rattus norvegicus [18] = experiment: Compound was tested for anticonvulsant activity after Oral Administration into Rats by using MES screen test after 4h,dose 12.50 mg/kg; number of rats out of four which were protected; assay type: functional; conditions: dose 12.5 mg/kg; method in brief: as §4
Rattus norvegicus [19] = experiment: Compound was tested for anticonvulsant activity after Oral Administration into Rats by using MES screen test after 1h,dose 12.50 mg/kg; number of rats out of four which were protected; assay type: functional; conditions: dose 12.5 mg/kg; method in brief: as §4
[20] = Compound was tested for toxicity after intraperitoneal injection into mice by using neurotoxicity screen test after 1 hr; assay type: organism-based; conditions: mouse, in vivo, ip; method in brief: as §3
Mus musculus [21] = experiment: Anticonvulsant activity after intraperitoneal injection into mice by using scPTZ screen after 0.5 hr; assay type: functional
Mus musculus [22] = experiment: Compound was tested for anticonvulsant activity after intraperitoneal injection into mice by using scPTZ screen test after 0.25 hr; assay type: functional; conditions: ip; method in brief: as §3
Rattus norvegicus [23] = experiment: Compound was tested for anticonvulsant activity after Oral Administration into Rats by using MES screen test after 0.5h,dose 12.50 mg/kg; number of rats out of four which were protected; assay type: functional; conditions: dose 12.5 mg/kg; method in brief: as §4
Mus musculus [24] = experiment: Compound was tested for anticonvulsant activity after intraperitoneal injection into mice by using MES screen test after 0.5 hr; assay type: functional; conditions: ip; method in brief: as §2
Rattus norvegicus [25] = experiment: Compound was tested for anticonvulsant activity after Oral Administration into Rats by using MES screen test after 2h,dose 12.50 mg/kg; number of rats out of four which were protected; assay type: functional; conditions: dose 12.5 mg/kg; method in brief: as §4
Rattus norvegicus [26] = experiment: Compound was tested for anticonvulsant activity after Oral Administration into Rats by using MES screen test after 0.25h,dose 12.50 mg/kg; number of rats out of four which were protected; assay type: functional; conditions: dose 12.5 mg/kg; method in brief: as §4
Rattus norvegicus [27] = experiment: Compound was tested for anticonvulsant activity after Oral Administration into Rats by using MES screen test after 4h,dose 50 mg/kg; number of rats out of four which were protected; assay type: functional; method in brief: as §4
Rattus norvegicus [28] = experiment: Compound was tested for anticonvulsant activity after Oral Administration into Rats by using MES screen test after 0.25h,dose 50 mg/kg; No activity was demonstarted; assay type: functional, organism-based; set-up: dose 50 mg/kg; method in brief: as §4
Rattus norvegicus [29] = experiment: Compound was tested for anticonvulsant activity after Oral Administration into Rats by using MES screen test after 0.5h,dose 50 mg/kg; No activity was demonstarted; assay type: functional, organism-based; set-up: dose 50 mg/kg; method in brief: as §4
Rattus norvegicus [30] = experiment: Compound was tested for anticonvulsant activity after Oral Administration into Rats by using MES screen test after 2h,dose 50 mg/kg; number of rats out of four which were protected; assay type: functional; method in brief: as §4
Rattus norvegicus [31] = experiment: Compound was tested for anticonvulsant activity after Oral Administration into Rats by using MES screen test after 1h,dose 50 mg/kg; No activity was demonstarted; assay type: functional, organism-based; set-up: dose 50 mg/kg; method in brief: as §4
[32] = Partition coefficient (logP); assay type: physicochemical; conditions: octanol/water
Method in brief: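 Partition between 1-octanol and buffer at pH 7.4, with solutions prepared in 1-octanol before buffer is added. Quantified by UV, using λmax and ε values measured in 1-octanol.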

Rattus norvegicus [33] = experiment: Compound was tested for anticonvulsant activity after Oral Administration into Rats by using MES screen test after 0.5h,dose 30 mg/kg; No activity was demonstarted; assay type: functional, organism-based; set-up: dose 30 mg/kg; method in brief: as §4
Rattus norvegicus [34] = experiment: Compound was tested for anticonvulsant activity after Oral Administration into Rats by using MES screen test after 1h,dose 30 mg/kg; No activity was demonstarted; assay type: functional, organism-based; set-up: dose 30 mg/kg; method in brief: as §4
Rattus norvegicus [35] = experiment: Compound was tested for anticonvulsant activity after Oral Administration into Rats by using MES screen test after 2h,dose 30 mg/kg; No activity was demonstarted; assay type: functional, organism-based; set-up: dose 30 mg/kg; method in brief: as §4
Mus musculus [36] = experiment: Anticonvulsant activity after intraperitoneal injection into mice by using MES screen test after 0.25 hr; assay type: functional
Rattus norvegicus [37] = experiment: Compound was tested for anticonvulsant activity after Oral Administration into Rats by using MES screen test after 0.25h,dose 12.5 mg/kg; No activity was demonstarted; assay type: functional, organism-based; set-up: dose 12.5 mg/kg; method in brief: as §4
Mus musculus [38] = experiment: Compound was tested for anticonvulsant activity after intraperitoneal injection into mice by using scPTZ screen test after 1 hr; assay type: functional; conditions: ip; method in brief: as §3
Rattus norvegicus [39] = experiment: Compound was tested for anticonvulsant activity after Oral Administration into Rats by using MES screen test after 2h,dose 12.5 mg/kg; number of rats out of four which were protected; assay type: functional; method in brief: as §4
Mus musculus [40] = experiment: Compound was tested for anticonvulsant activity after intraperitoneal injection into mice by using MES screen test after 4 hr; assay type: functional; conditions: ip; method in brief: as §2
Rattus norvegicus [41] = experiment: Compound was tested for anticonvulsant activity after Oral Administration into Rats by using MES screen test after 4h,dose 12.5 mg/kg; number of rats out of four which were protected; assay type: functional; method in brief: as §4
[42] = Compound was tested for toxicity after oral administration in rat by using neurotoxicity screen test after 0.25-24 hr; assay type: organism-based; conditions: in vivo; method in brief: as §1
[43] = Compound was tested for toxicity after intraperitoneal injection into mice by using neurotoxicity screen test after 4 hr; assay type: organism-based; conditions: mouse, in vivo, ip; method in brief: as §2
Rattus norvegicus [44] = experiment: Compound was tested for anticonvulsant activity after Oral Administration into Rats by using MES screen test after 1h,dose 12.5 mg/kg; number of rats out of four which were protected; assay type: functional; method in brief: as §4
Rattus norvegicus [45] = experiment: Anticonvulsant activity after oral administration into rats; assay type: functional; set-up: concentration or dose not given beside the values

logP [32]	SMILES	Dose (Mus musculus [1]) [mg/kg]	ED50 (Rattus norvegicus [3]) [mg/kg]	Dose (Mus musculus [4]) [mg/kg]	selectivity ratio [5]	Dose (Mus musculus [8]) [mg/kg]	Activity (Rattus norvegicus [12])	Dose (Mus musculus [13]) [mg/kg]	Dose (Mus musculus [14]) [mg/kg]	Activity (Rattus norvegicus [17])	Dose (Mus musculus [21]) [mg/kg]	ED50 (Mus musculus [22]) [mg/kg]	other results
–	C/C(=N/NC(N)=O)c1ccc(Oc2ccc(Cl)cc2)cc1	30	2.92	100	2.23	30	4	300	30	3	–	–	TD50 at 4 h [2]: < 500 mg/kg; TD50 at 2 h [6]: 76.5 mg/kg; selectivity ratio [7]: 8.37; Activity (Rattus norvegicus [9]): 4; Activity (Rattus norvegicus [10]): 4; ED50 (Mus musculus [11]): 34.4 mg/kg; Activity (Rattus norvegicus [15]): 4; ED50 (Mus musculus [16]): 9.14 mg/kg
–	Cc1ccc(Oc2ccc(/C=N/NC(N)=O)cc2)c(C)c1	30	–	100	–	30	–	300	30	–	30	33.6	Activity (Rattus norvegicus [18]): 4; Activity (Rattus norvegicus [19]): 4; TD50 at 1 h [20]: 37 mg/kg; Activity (Rattus norvegicus [23]): 4; ED50 (Mus musculus [24]): 4.6 mg/kg; Activity (Rattus norvegicus [25]): 4; Activity (Rattus norvegicus [26]): 1
1.92	NC(=O)N/N=C/c1ccc(Oc2ccc(Oc3ccccc3)cc2)cc1	–	–	–	–	–	–	–	300	–	–	–	Activity (Rattus norvegicus [27]): 1; Activity (Rattus norvegicus [28]): No activity; Activity (Rattus norvegicus [29]): No activity; Activity (Rattus norvegicus [30]): 1; Activity (Rattus norvegicus [31]): No activity
–	O=CN/N=C/c1ccc(Sc2ccc(F)cc2)cc1	300	–	300	–	100	1	–	100	1	–	–	Activity (Rattus norvegicus [33]): No activity; Activity (Rattus norvegicus [34]): No activity; Activity (Rattus norvegicus [35]): No activity
2.2	NC(=O)N1c2ccccc2C=Cc2ccccc21 [CARBAMAZEPINE]	300	–	300	–	30	–	100	100	–	100	> 50	ED50 (Mus musculus [36]): 9.85 mg/kg
–	CCC(C)c1ccc(Oc2ccc(/C=N\NC(N)=O)cc2)cc1 (configuration not stated)	100	3.21	100	1.51	100	–	300	30	–	–	–	Activity (Rattus norvegicus [37]): No activity; ED50 (Mus musculus [38]): 86.9 mg/kg; Activity (Rattus norvegicus [39]): 3; ED50 (Mus musculus [40]): 13.4 mg/kg; Activity (Rattus norvegicus [41]): 4; TD50 [42]: > 322 mg/kg; TD50 at 4 h [43]: 131 mg/kg; Activity (Rattus norvegicus [44]): 2; Activity (Rattus norvegicus [45]): 2
